From PubChem BioAssay
An excerpt weighted towards active compounds, which were near 2.9% of everything screened.
Cneo AK release: Cryptococcus neoformans lysis via adenylate kinase release | C. neoformans lysis, adenylate kinase release luminescence, 4 h; normalised: neutral wells 0, clomiphene wells 100 | hit rate 0.2% among 360,000 | lysis activity, % at 15 µM;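 active = mean lysis activity across replicates of at least 80%, whatever share of replicates individually reach that level; inactive = mean lysis activity below 80%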
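Assay system: C. neoformans cells. Amount: yeast cell density of 5 × 10^6 cells/mL. Technique: AK luminescence. Buffer or medium: YPD. Times: static 4 h at 37 °C with compound, 1 h detection. Dosing: single-point compound dose. Read-out: lysis from increased AK signal.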
HIV Env fusion: blocks HIV Env-driven cell-cell fusion; hit rate 1.1% among 360,000; inhibition, % at 12.3 µM; HeLa-JRFL Env/CEM21 cell fusion, luciferase;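 active = mean replicate inhibition score of at least 50 and every replicate individually at or above 50; inconclusive = only one of the two criteria met; inactive = mean below 50 and not all replicates reaching 50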;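 note: 0% = plate neutral controls and 100% = maraviroc near 300 nM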
GSIS activator: GLuc luminescence reporter in INS-1E cells, primary screen for activators of glucose-dependent secretion of insulin | INS-1E GLuc reporter insulin secretion, 2-3 h | activation, % at 16.6 µM | hit rate 0.61% among 370,000 | AID 743287;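 active = lowest replicate activation of at least 40%, so every replicate reaches that level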;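 note: 0% = median of neutral control wells and 100% = median of IBMX positive control wells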
CDK5 p35 inh: CDK5/p35 (human) kinase inhibition. Q00535+Q15078. inhibition, % at 10 µM. hit rate 0.01% among 330,000. Recombinant CDK5/p35, ADP-Glo luminescence, 60 min;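 active = highest replicate inhibition of at least 50% and at least 75% of replicates reaching 50%; inconclusive = only one of the two criteria met; inactive = both criteria failed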;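 note: plate controls were DMSO neutral control for no effect and GW8510 at 10 µM for full effect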
Target sequence (Q00535 whole entry, looked up): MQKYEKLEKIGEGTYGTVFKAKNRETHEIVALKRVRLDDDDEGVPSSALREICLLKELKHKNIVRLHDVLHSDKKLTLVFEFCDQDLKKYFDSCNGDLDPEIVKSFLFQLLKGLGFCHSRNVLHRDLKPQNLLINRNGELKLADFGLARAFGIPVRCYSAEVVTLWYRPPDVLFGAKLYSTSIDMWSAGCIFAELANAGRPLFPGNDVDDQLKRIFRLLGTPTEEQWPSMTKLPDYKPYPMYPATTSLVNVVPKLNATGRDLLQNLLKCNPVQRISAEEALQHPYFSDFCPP
Target sequence (Q15078 whole entry, looked up): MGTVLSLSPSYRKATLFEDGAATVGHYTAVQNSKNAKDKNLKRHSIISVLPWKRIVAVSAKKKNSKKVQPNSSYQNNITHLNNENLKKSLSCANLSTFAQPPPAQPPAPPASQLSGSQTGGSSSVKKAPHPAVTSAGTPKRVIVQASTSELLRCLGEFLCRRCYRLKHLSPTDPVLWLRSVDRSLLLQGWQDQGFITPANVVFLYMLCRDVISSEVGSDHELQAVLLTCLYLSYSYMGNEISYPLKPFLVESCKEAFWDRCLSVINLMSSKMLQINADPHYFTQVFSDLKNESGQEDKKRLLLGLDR
dFosB act: activators of mouse delta FosB homodimer; purified delta FosB, TAMRA-CDK5 oligo fluorescence polarization; percent of positive-control signal above neutral wells; activation, % at 25 µM; hit rate 0.99% among 340,000; AID 493131;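 active = mean activation above about 17%, with every replicate also reaching it, limit read from the data, passing the limit was not always enough; inconclusive = only one of the two conditions met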
PAX8 inh HTS: PAX8 transcriptional activity inhibition; RMG-I TPO-luciferase reporter, SteadyGlo, 24 h; inhibition, % at 12.6 µM; hit rate 1.2% among 360,000; AID 652154;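 active = mean replicate inhibition at least 60% with every replicate also reaching 60%; inconclusive = only one of the two criteria is met; inactive = mean below 60% and not all replicates reaching 60%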;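 note: luciferase light reporting Pax8 driven TPO promoter activity; plate controls were median of neutral control wells for no effect and mitoxantrone controls for full effect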
Starred values were filed as active, the others as inactive; ? = inconclusive; . = not tested or not shown; ! = not active in a repeat; [ ] = remark or other dose.

SMILES | Cneo AK release | HIV Env fusion | GSIS activator | CDK5 p35 inh | dFosB act | PAX8 inh HTS
O=C(NC1CCCC1)C(c1ccncc1)N(C(=O)c1csnn1)c1ccc(F)cc1 (configuration not stated) | 0.0 | 5.6 | 7.5 | 0.7 | -2.2 | 3.8
CS(=O)(=O)Nc1cccc2cccnc12 | -0.1 | . | . | -5.6 | 1.5 | .
O=C1C(N2CCOCC2)=C(n2nnc3ccccc32)C(=O)c2ccccc21 | -4.7 | 80.4* | . | -0.5 | -5.8 | 82.5*
Cc1sc(NC(=O)c2ccco2)c(CN2CCN(c3ccccc3)CC2)c1C | 18.9 | 63.4* | . | 2.5 | -3.9 | 29.9
C/C(=N\NC(=O)c1ccc(Cl)c(Cl)c1)c1ccc(Br)s1 | . | . | 102.5* | -0.1 | 6.0 | .
CCCCCOP(=O)(c1ccccc1)c1ccccc1 | 4.8 | . | 9.9 | -0.1 | 4.1 | 95.2*
COc1ccc(-c2ccc3c(c2)[C@@H]2[C@@H](CCN2S(=O)(=O)c2ccccc2C)[C@H](CO)N3C)cc1 | -12.2 | . | 5.0 | . | . | -1.8
O=C1CSC(c2ccccc2)N1c1ccc(F)cc1F (configuration not stated) | -2.5 | 7.7 | 47.8* | 0.6 | 0.6 | -8.0
Cn1nc(-c2ccc(NCCO)c([N+](=O)[O-])c2)c2ccccc2c1=O | . | -1.2 | 18.8 | 2.6 | -1.1 | -19.2
CC1(C)CC(N2CCCC2)=CC(=[N+]2CCCCC2)C1 | -5.5 | 45.6 | -26.5 | 1.1 | -5.9 | 37.6
CCCCCCc1ccc(OC(=O)c2ccncc2)cc1 | -1.5 | 12.8 | -15.2 | -0.2 | 6.9 | 12.4
C[C@@H]1CN([C@H](C)CO)C(=O)c2cc(NS(=O)(=O)c3ccc(Cl)cc3)ccc2O[C@@H](C)CCCCO[C@@H]1CN(C)Cc1ccc2c(c1)OCO2 | -16.1 | 68.5*![16.7 µM] | -15.1 | . | . | -11.5
COc1ccc(CCNc2ccc(C(CC(N)=O)NC(=O)Cc3ccc(Br)cc3)cc2[N+](=O)[O-])cc1 (configuration not stated) | -1.6 | 74.5* | -7.4 | -0.4 | 2.1 | 17.6
CC1CCN(CCOc2ccc(OCc3ccccc3)cc2)CC1 | -3.9 | . | -4.0 | -0.2 | -5.1 | 118.4*
Cc1ccc(C)c(NC(=O)CC2Sc3ccccc3NC2=O)c1 (configuration not stated) | . | 15.9 | . | 0.3 | 0.5 | -16.7
Cc1ccc(S(=O)(=O)N(C)C[C@@H]2Oc3ncccc3C(=O)N([C@H](C)CO)C[C@@H]2C)cc1 | -1.7 | -7.3[16.7 µM] | 0.9 | . | . | .
O=C(C[C@H]1CC[C@@H]2[C@H](COC[C@@H](O)CN2Cc2cccc(C(F)(F)F)c2)O1)NCc1ccc(F)cc1 | -0.4 | . | -18.4 | . | . | 12.3
Cc1ccc(S(=O)(=O)N(C)C[C@@H]2OCCCC[C@H](C)Oc3ccc(NS(=O)(=O)c4ccc(Cl)cc4)cc3C(=O)N([C@@H](C)CO)C[C@H]2C)cc1 | 0.8 | -62.8[16.7 µM] | 9.7 | . | . | 29.4
O=c1cc(-c2ccc(O)cc2)oc2c1ccc1ccccc12 | . | . | 19.2 | -3.1 | -28.4 | -52.0
COc1nc(Nc2cccc(F)c2)nc(OC)n1 | 2.7 | 40.2 | . | 1.7 | -8.7 | -7.1
COC(=O)c1ccsc1NC(=O)CCS(=O)(=O)c1ccccc1 | 16.8 | 24.3 | 5.5 | -0.8 | -6.5 | 84.3*
Cc1ccc(S(=O)(=O)Nc2ccc3c(c2)C(=O)N([C@H](C)CO)C[C@H](C)[C@@H](CN(C)S(=O)(=O)c2ccc(F)cc2)OCCCC[C@H](C)O3)cc1 | 1.0 | -21.6[16.7 µM] | 2.3 | . | . | 85.5*
CN(C)C(=O)c1cccc(-c2ccc([C@@H]3[C@@H](CO)N4C(=O)CN(C(=O)Cc5ccccc5)C[C@H]34)cc2)c1 | . | . | 3.1 | . | . | -1.8
COc1ccc(OC)c(CCNC(=O)Cn2nc(C)c3c(C)n(-c4ccc(C)cc4)nc3c2=O)c1 | -0.2 | 18.7 | -2.9 | -0.3 | ? | 70.7*
COc1ccc(NC(=O)Nc2ccc3c(c2)C(=O)N([C@H](C)CO)C[C@H](C)[C@H](CN(C)C(=O)Nc2ccc(F)cc2)OCCCC[C@@H](C)O3)cc1 | 51.7 | -8.6[16.7 µM] | -18.2 | . | . | -4.2
SMILES | Cneo AK release | HIV Env fusion | GSIS activator | CDK5 p35 inh | dFosB act | PAX8 inh HTS
CN1CCN(C(=O)C[C@@H]2C[C@@H]3c4cc(NC(=O)C5CCOCC5)ccc4O[C@@H]3[C@@H](CO)O2)CC1 | -12.2 | -6.4[16.7 µM] | 15.2 | . | . | -11.9
CCCC/C=C/[C@H](c1ccccc1)[C@H](CO)Cc1cccnc1 | 5.2 | 1.4 | 104.4* | -1.5 | 0.4 | -11.9
Cc1nc2ccccn2c1C(=O)CSc1ccccc1Cl | 2.0 | . | -9.1 | 0.4 | -20.8 | .
O=c1cc(-c2ccco2)oc2c1ccc1ccccc12 | -0.5 | -117.9 | . | 0.4 | -22.0 | -0.9
COc1ccc(CCNc2ccc(C(CC(N)=O)NC(=O)c3ccc(Br)cc3)cc2[N+](=O)[O-])cc1 (configuration not stated) | -2.5 | 9.7 | 1.3 | 0.2 | 5.2 | 2.8
COc1ccc(CCN(C)C(=O)Cn2c(=O)oc3ccccc32)cc1OC | -1.1 | -3.9 | 69.8* | -3.3 | -3.1 | -3.2
CC(C)CNC(=O)[C@@H]1c2ccccc2C(=O)N(CC23CC4CC(CC(C4)C2)C3)[C@H]1c1ccc(CO)cc1 | -3.1 | 60.7*[16.7 µM] | . | . | . | -6.4
Cc1ccccc1Cc1c(C)nc2c(C(=O)NCc3ccco3)cnn2c1C | -4.9 | . | 45.6* | 0.4 | -25.5 | .
O=C(C[C@@H]1CC[C@@H]2[C@H](COC[C@H](O)CN2S(=O)(=O)c2ccccc2Cl)O1)N1CCC(Cc2ccccc2)CC1 | 4.2 | . | -40.7 | . | . | 78.5*
O=c1oc2ccccc2c(NC2CCCCC2)c1NS(=O)(=O)c1ccc(Br)cc1 | 0.3 | . | . | 1.7 | 6.7 | .
COc1ccc(C)c2sc(N(CCCN(C)C)C(=O)CS(=O)(=O)c3ccc(F)cc3)nc12 | 5.1 | 12.1 | -8.2 | -2.6 | 4.9 | -1.5
OC(c1ccccc1)(c1ccccc1)C1CCN(CCCOc2ccc(F)cc2)CC1 | . | -5.4 | -41.5 | . | . | 2.9
C[C@@H](NC(=O)C[C@@H]1CC[C@H](NC(=O)Cc2ccccn2)[C@@H](CO)O1)c1ccccc1 | -1.1 | 20.2[16.7 µM] | 7.8 | . | . | 17.7
CN(C)C(=O)c1ccc(-c2ccc([C@@H]3[C@@H](CO)N4CCCCN(C(=O)C5CC5)C[C@@H]34)cc2)cc1 | -0.2 | . | 3.9 | . | . | -4.1
CC1CC(=O)NN=C1c1ccc(NCCO)c([N+](=O)[O-])c1 (configuration not stated) | 2.5 | 61.8* | 27.5 | -2.5 | 3.4 | .
Cc1ccc(Cl)cc1N1CCN(C(=O)CSc2nnc3n2C(C)(C)Cc2ccccc2-3)CC1 | 2.3 | 76.3* | -30.7 | -0.1 | -3.1 | -15.9
CC1(C)CSC(=NCc2ccccc2)N1C(=O)c1cccc([N+](=O)[O-])c1 | . | . | 0.4 | -0.4 | -6.7 | 69.0*
Nc1nc2c(nnn2C2CC(O)C(CO)O2)c(=O)[nH]1 (configuration not stated) | -1.9 | 14.7 | . | . | . | 83.1*
